Here are results for four molecules from article PMC12062833 (RSC Medicinal Chemistry, 2025).

SMILES strings stand for the structures. ≈ marks a conversion by molar mass, not a printed value.

Assay [1] relates to eight human tumor cell lines. The experiment in a line: Antiproliferative assay, span over the panel of tumor cell lines. The format is cell-based. As to conditions: 72 h, read-out: IC50 range across tested tumor cell lines. The essentials:
(§1)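 Adherent lines were seeded at 500 (Capan-1), 1000 (LN-229, HCT-116) or 1500 (NCI-H460) cells/well and dosed after overnight incubation. Suspension lines were seeded at 2500 (HL-60, K-562, Z-138) or 5500 (DND-41) cells/well directly onto compound. Seven 5-fold concentrations ran from 100 to 0.006 μM for 72 h. Viability was read as MTS absorbance at 490 nm after 3 h, and IC50 was derived from OD values. Two independent experiments.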

The test system of assay [2] is Capan-1 pancreatic adenocarcinoma cells. The experiment in a line: Antiproliferative assay. The format is cell-based. As to conditions: Homo sapiens, CAPAN-1, 72 h, read-out: IC50 Capan-1. An outline of the steps: as §1
Assay [3] relates to HCT-116 colon carcinoma cells. The experiment in a line: Antiproliferative assay. The format is cell-based. The conditions noted are these: Homo sapiens, HCT-116, 72 h, read-out: IC50 HCT-116. An outline of the steps: as §1
The test system of assay [4] is Klebsiella pneumoniae (ATCC 27736). The experiment in a line: Antibacterial MIC, macrodilution method, K. pneumoniae. It is filed as cell-based. The conditions noted are these: ATCC27736, read-out: MIC K. pneumoniae. The essentials: (§2)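 CLSI M07-A9 tube macrodilution. Strains were grown overnight on nutrient agar at 37 °C, and colonies were suspended in Mueller-Hinton broth. Inoculum was 1 × 10^6 per mL (5 × 10^5 per mL in test). DMSO stock was 5120 μg/mL. Final concentrations were 256 to […] in 2 mL. Tubes were incubated at 37 °C for 16–20 h. Controls were inoculum with and without 1% DMSO, and broth alone.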

Assay [5] has as its system Escherichia coli (ATCC 25922). The experiment in a line: Antibacterial MIC, macrodilution method, E. coli. As to conditions: ATCC25922, read-out: MIC E. coli. It is filed as cell-based. An outline of the steps:
as §2

Assay [6] has as its system K-562 chronic myeloid leukemia cells. Put plainly: Antiproliferative assay. The format is cell-based. As to conditions: Homo sapiens, K562, 72 h, read-out: IC50 K-562. The essentials: as §1
In assay [7] the test system is LN-229 glioblastoma cells. The experiment in a line: Antiproliferative assay. The format is cell-based. As to conditions: Homo sapiens, LN-229, 72 h, read-out: IC50 LN-229. The essentials:
as §1

Assay [8] relates to Enterococcus faecalis (ATCC 29212). Put plainly: Antibacterial MIC, macrodilution method, E. faecalis. The format is cell-based. As to conditions: MHB, 37 °C.
The subject of assay [9] is Staphylococcus aureus (ATCC 25923). Put plainly: Antibacterial MIC, macrodilution method, S. aureus. The format is cell-based. As to conditions: ATCC25923, read-out: MIC S. aureus. The essentials:
as §2

Assay [10] has as its system HL-60 acute myeloid leukemia cells. The experiment in a line: Antiproliferative assay. The format is cell-based. The conditions noted are these: Homo sapiens, HL-60, 72 h, read-out: IC50 HL-60. An outline of the steps: as §1
Assay [11] has as its system NCI-H460 non-small cell lung cancer cells. The experiment in a line: Antiproliferative assay. As to conditions: Homo sapiens, NCI-H460, 72 h, read-out: IC50 NCI-H460. The format is cell-based. An outline of the steps: as §1
Assay [12] deals with Pseudomonas aeruginosa (ATCC 9027). Put plainly: Antibacterial MIC, macrodilution method, P. aeruginosa. It is filed as cell-based. The conditions noted are these: ATCC9027, read-out: MIC P. aeruginosa. An outline of the steps: as §2
The test system of assay [13] is Z-138 non-Hodgkin's lymphoma cells. The experiment in a line: Antiproliferative assay. As to conditions: read-out: IC50 Z-138; 72 h incubation, two independent experiments. The format is cell-based, human. The essentials:
as §1

For orientation: IC50 means the concentration at which inhibition is half-maximal. In general, MIC refers to the least concentration at which growth counts as inhibited.

Turning to `Clc1ccc2nc(-c3ccc(OCCN4CCOCC4)cc3)[nH]c2c1` [Compound 16, 4-(2-(4-(6-Chloro-1H-benzo[d]imidazol-2-yl)phenoxy)ethyl)morpholine], the IC50 was 37.3 to 79.8 µM in assay [1]; 45 ± 5.1 µM in [2]; above 100 µM in assay [3]; 37.3 ± 3.9 µM in [6]; above 100 µM in assay [7]; 51.6 ± 1.5 µM in [10]. Moreover, the IC50 in [11] is above 100 µM. Besides, the MIC was above 256 µg/mL in [4], 256 µg/mL (≈ 715 µM) in assay [5], 64 µg/mL (≈ 179 µM) in assay [9] and above 256 µg/mL in [12]. Also, the “MIC E. faecalis” value in [8] was found to be 0.25 µg/mL (≈ 0.699 µM).
With `O=C(COc1ccc(-c2nc3ccc(Cl)cc3[nH]2)cc1)N1CCOCC1` [Compound 17, 2-(4-(6-Chloro-1H-benzo[d]imidazol-2-yl)phenoxy)-1-morpholinoethan-1-one], the IC50 in [2] was 28.5 ± 4.4 µM; in assay [3], above 100 µM; in assay [6], above 100 µM; in assay [7], above 100 µM; in assay [10], above 100 µM; in assay [11], above 100 µM. Besides, the MIC in assay [4], in [5], in assay [9] and in assay [12] was above 256 µg/mL throughout. In addition, in [8], the “MIC E. faecalis” value is 0.5 µg/mL (≈ 1.34 µM).
As for `Fc1cc(-c2nc3ccc(Cl)cc3[nH]2)ccc1OCCN1CCOCC1` [Compound 24, 4-(2-(4-(6-Chloro-1H-benzo[d]imidazol-2-yl)-2-fluorophenoxy)ethyl)morpholine], the IC50 in assay [2] was above 100 µM; in assay [3], above 100 µM; in assay [13], at least 80.5 µM; in [6], above 100 µM; in assay [7], above 100 µM; in [10] it was above 100 µM. Besides, in [11], the IC50 was above 100 µM. In addition, the MIC in assay [4], in [5], in assay [9] and in assay [12] was above 256 µg/mL in each case.
In the case of `O=C(COc1ccc(-c2nc3ccc(Cl)cc3[nH]2)cc1F)N1CCOCC1` [Compound 25, 2-(4-(6-Chloro-1H-benzo[d]imidazol-2-yl)-2-fluorophenoxy)-1-morpholinoethan-1-one], the IC50 in assay [2] was above 100 µM; in [3] it was above 100 µM; in [13], at least 64.8 µM; in assay [6], above 100 µM; in assay [7], above 100 µM; in assay [10], above 100 µM. Besides, in [11], the IC50 was above 100 µM. Besides, the MIC in assay [4], in assay [5], in [9] and in [12] was above 256 µg/mL throughout.
